In PMC4869831 (Nature structural & molecular biology, 2011):

Assays:
IGF-IR = settings: equally potent on both kinases in vitro; cited from earlier work
ATR = ATR (Mus musculus, UniProt Q9JKK8); assay type: cell-based; settings: increasing doses of caffeine
Outline: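 3T3 TopBP1-ER mouse cells (15000/well) were plated the day before on gelatine-coated wells. Graded caffeine doses were added for 15 min at 37 °C, then 4-OHT for 60 min at 37 °C. Cells were paraformaldehyde-fixed and stained for γH2AX by immunofluorescence. Automated 10x imaging gave mean γH2AX per DAPI-masked nucleus from ≥300 cells/well. Values were normalized to no-4-OHT (min) and 4-OHT-only (max) controls. Error bars s.d.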

Sequence of ATR (Q9JKK8 whole entry): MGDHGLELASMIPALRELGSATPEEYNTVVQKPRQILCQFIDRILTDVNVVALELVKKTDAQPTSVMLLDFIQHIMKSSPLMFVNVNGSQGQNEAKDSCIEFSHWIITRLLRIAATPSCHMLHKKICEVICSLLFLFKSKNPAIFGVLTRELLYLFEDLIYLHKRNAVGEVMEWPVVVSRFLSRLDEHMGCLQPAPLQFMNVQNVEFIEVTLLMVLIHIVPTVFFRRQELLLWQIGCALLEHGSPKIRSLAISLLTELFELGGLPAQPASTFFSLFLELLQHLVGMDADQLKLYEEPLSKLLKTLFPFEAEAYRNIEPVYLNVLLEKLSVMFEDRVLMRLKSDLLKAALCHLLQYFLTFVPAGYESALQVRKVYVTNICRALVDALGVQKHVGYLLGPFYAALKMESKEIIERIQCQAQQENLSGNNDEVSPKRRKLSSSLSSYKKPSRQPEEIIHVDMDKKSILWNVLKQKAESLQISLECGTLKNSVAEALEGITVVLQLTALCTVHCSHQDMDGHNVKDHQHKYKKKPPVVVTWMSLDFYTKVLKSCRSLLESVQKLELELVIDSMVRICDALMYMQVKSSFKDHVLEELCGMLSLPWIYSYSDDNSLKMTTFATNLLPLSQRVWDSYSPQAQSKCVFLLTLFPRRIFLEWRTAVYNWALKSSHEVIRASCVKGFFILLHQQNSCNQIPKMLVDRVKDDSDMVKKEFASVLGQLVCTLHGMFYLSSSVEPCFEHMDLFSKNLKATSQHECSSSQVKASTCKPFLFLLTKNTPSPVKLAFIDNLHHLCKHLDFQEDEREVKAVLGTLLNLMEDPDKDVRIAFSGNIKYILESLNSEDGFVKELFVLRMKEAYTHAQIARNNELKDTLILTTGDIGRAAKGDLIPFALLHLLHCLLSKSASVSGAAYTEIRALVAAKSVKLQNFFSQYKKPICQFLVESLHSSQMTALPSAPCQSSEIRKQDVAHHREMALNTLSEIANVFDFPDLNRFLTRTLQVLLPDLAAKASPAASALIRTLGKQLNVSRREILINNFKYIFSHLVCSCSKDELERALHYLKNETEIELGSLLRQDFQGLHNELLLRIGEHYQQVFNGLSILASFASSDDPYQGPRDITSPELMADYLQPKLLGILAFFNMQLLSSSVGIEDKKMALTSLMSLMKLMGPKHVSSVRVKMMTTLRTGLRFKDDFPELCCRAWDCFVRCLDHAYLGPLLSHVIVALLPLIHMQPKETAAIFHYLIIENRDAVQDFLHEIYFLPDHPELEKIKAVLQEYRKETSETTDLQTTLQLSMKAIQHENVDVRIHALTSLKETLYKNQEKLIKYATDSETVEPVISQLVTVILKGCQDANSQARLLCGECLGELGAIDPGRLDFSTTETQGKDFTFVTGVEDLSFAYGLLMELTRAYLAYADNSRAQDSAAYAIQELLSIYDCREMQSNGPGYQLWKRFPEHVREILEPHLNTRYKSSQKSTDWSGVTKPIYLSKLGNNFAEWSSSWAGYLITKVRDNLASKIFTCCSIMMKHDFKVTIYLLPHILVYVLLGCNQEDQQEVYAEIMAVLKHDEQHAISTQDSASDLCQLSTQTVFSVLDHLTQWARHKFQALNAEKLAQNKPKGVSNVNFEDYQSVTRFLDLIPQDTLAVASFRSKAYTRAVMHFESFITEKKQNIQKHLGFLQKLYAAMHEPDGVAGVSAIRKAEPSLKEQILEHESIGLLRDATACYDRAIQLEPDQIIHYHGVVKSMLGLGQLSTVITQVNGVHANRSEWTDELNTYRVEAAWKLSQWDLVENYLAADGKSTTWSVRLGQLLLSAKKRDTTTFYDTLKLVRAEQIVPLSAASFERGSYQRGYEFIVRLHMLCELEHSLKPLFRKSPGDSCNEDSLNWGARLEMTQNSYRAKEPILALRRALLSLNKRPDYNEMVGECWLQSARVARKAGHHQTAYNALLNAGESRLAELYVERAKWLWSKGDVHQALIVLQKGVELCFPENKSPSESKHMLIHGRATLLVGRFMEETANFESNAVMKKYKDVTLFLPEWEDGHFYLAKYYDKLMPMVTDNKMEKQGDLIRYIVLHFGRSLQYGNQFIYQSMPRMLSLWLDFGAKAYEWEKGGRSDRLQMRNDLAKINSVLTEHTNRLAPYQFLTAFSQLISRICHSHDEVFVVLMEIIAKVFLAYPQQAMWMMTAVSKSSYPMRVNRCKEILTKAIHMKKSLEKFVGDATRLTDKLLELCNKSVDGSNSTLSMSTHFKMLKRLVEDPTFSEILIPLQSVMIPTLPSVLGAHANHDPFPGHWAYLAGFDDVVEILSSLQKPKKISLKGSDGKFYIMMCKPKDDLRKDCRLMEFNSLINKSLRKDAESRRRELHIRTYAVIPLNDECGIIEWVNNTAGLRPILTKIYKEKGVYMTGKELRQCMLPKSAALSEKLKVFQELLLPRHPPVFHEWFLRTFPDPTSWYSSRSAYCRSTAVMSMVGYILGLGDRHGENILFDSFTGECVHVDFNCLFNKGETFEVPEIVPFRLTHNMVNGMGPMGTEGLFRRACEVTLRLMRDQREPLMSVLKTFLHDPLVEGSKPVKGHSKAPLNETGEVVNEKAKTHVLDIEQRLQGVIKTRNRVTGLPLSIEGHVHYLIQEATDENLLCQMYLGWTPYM

| nuclear γH2AX signal induced by 4-OHT (ATR) | Structure (SMILES) | selectivity against IGF-IR vs InsR in cellulo (IGF-IR) |
| --- | --- | --- |
| – | Nc1ncnc2c1c(-c1cccc(OCc3ccccc3)c1)cn2[C@H]1C[C@@H](CN2CCC2)C1 [NVP-AEW541] | 26 fold |
| stepwise decrease in the γH2AX signal | Cn1c(=O)c2c(ncn2C)n(C)c1=O [Caffeine] | – |
